Test results published in ChEMBL document CHEMBL1143420, “Distribution of suramin, an antitrypanosomal drug, across the blood-brain and blood-cerebrospinal fluid interfaces in wild-type and P-glycoprotein transporter-deficient mice” (Antimicrob Agents Chemother, 2007).

Legend:
Thalamus [1] = assay: Biodistribution in BALB/c mouse thalamus assessed as tritiated drug level at 150 uM perfusion after 10 mins by capillary depletion assay in presence of phenylarsine ocide; format: ADME, organism-based; details: in vivo, other
Procedure, shortened: (§1)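 BALB/c mice were perfused in situ via the heart at 5 ml/min. A 10-min preperfusion used either 150 µM phenylarsine oxide in 0.05% DMSO (final) or a 0.05% DMSO control. […] Brain regions were sampled and counted by liquid scintillation. Results are RTissue% as mean ± SEM.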

[2] = Biodistribution in wild type FVB Mdr1a/Mdr1b positive mouse pineal gland assessed as tritiated drug level at 150 uM perfusion after 30 mins by capillary depletion assay; format: ADME, organism-based; details: in vivo, other, 0.5 h
Procedure, shortened: (§2)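 The method compared multiple-time CNS uptake in Mdr1a/Mdr1b+/+ and –/– FVB male mice (about 25 g; genotype confirmed by PCR). […] Regional dpm/g was expressed relative to plasma (RTissue%). 3-4 mice per point. Genotypes were compared by Student's t test.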

[3] = Biodistribution in wild type FVB Mdr1a/Mdr1b positive mouse pituitary gland assessed as tritiated drug level at 150 uM perfusion after 30 mins by capillary depletion assay; format: ADME, organism-based; details: in vivo, other, 0.5 h; procedure, shortened: as §2
Mus musculus = organism: Mus musculus; assay: Drug uptake in BALB/c mouse assessed as tritiated drug level at 5 ml/min perfusion after 10 min relative to [14C]sucrose; format: ADME, organism-based; details: in vivo, other
[4] = Biodistribution in wild type FVB Mdr1a/Mdr1b positive mouse caudate putamen assessed as tritiated drug level at 150 uM perfusion after 30 mins by capillary depletion assay; format: ADME, organism-based; details: in vivo, other, 0.5 h; procedure, shortened: as §2
Hypothalamus [5] = assay: Biodistribution in wild type FVB Mdr1a/Mdr1b positive mouse hypothalamus assessed as tritiated drug level at 150 uM perfusion after 30 mins by capillary depletion assay; format: ADME, organism-based; details: in vivo, other, 0.5 h; procedure, shortened: as §2
[6] = Biodistribution in wild type FVB Mdr1a/Mdr1b positive mouse brain 4th ventricle choroid plexus assessed as tritiated drug level at 150 uM perfusion after 30 mins by capillary depletion assay; format: ADME, organism-based; details: in vivo, other, 0.5 h; procedure, shortened: as §2
[7] = Biodistribution in FVB Mdr1a/Mdr1b deficient mouse frontal cortex assessed as tritiated drug level at 150 uM perfusion after 30 mins by capillary depletion assay; format: ADME, organism-based; details: in vivo, other, 0.5 h; procedure, shortened: as §2
[8] = Biodistribution in FVB Mdr1a/Mdr1b deficient mouse caudate putamen assessed as tritiated drug level at 150 uM perfusion after 30 mins by capillary depletion assay; format: ADME, organism-based; details: in vivo, other, 0.5 h; procedure, shortened: as §2
Hypothalamus [9] = assay: Biodistribution in FVB Mdr1a/Mdr1b deficient mouse hypothalamus assessed as tritiated drug level at 150 uM perfusion after 30 mins by capillary depletion assay; format: ADME, organism-based; details: in vivo, other, 0.5 h; procedure, shortened: as §2
Thalamus [10] = assay: Biodistribution in FVB Mdr1a/Mdr1b deficient mouse thalamus assessed as tritiated drug level at 150 uM perfusion after 30 mins by capillary depletion assay; format: ADME, organism-based; details: in vivo, other, 0.5 h; procedure, shortened: as §2
Cerebellum = assay: Biodistribution in FVB Mdr1a/Mdr1b deficient mouse cerebellum assessed as tritiated drug level at 150 uM perfusion after 30 mins by capillary depletion assay; format: ADME, organism-based; details: in vivo, other, 0.5 h; procedure, shortened: as §2
[11] = Biodistribution in perfused FVB Mdr1a/Mdr1b deficient mouse choroid plexus assessed as tritiated drug level after 2.5 mins relative to control; format: ADME, organism-based; details: in vivo
Procedure, shortened: (§3)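 Mice were perfused with artificial plasma for 4 min, then decapitated. The IVth ventricle choroid plexus was excised and preincubated 10 min in artificial CSF at 37°C. […] BALB/c tissue also received 150 µM phenylarsine oxide in 0.05% DMSO, or 0.05% DMSO alone.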

[12] = Biodistribution in perfused wild type FVB Mdr1a/Mdr1b positive mouse choroid plexus assessed as tritiated drug level after 30 mins relative to control; format: ADME, organism-based; details: in vivo, 0.5 h; procedure, shortened: as §3
[13] = Biodistribution in perfused FVB Mdr1a/Mdr1b deficient mouse choroid plexus assessed as tritiated drug level after 30 mins relative to control; format: ADME, organism-based; details: in vivo, 0.5 h; procedure, shortened: as §3
[14] = Biodistribution in perfused BALB/c mouse choroid plexus assessed as tritiated drug level after 2.5 mins in presence of DMSO relative to control; format: ADME, organism-based; details: in vivo; procedure, shortened: as §3
[15] = Biodistribution in perfused BALB/c mouse choroid plexus assessed as tritiated drug level after 2.5 mins in presence of phenylarsine oxide relative to control; format: ADME, organism-based; details: in vivo; procedure, shortened: as §3
[16] = Biodistribution in perfused wild type FVB Mdr1a/Mdr1b positive mouse choroid plexus assessed as tritiated drug level after 2.5 mins relative to control; format: ADME, organism-based; details: in vivo; procedure, shortened: as §3
[17] = Biodistribution in wild type FVB Mdr1a/Mdr1b positive mouse choroid plexus assessed as tritiated drug level at 150 uM perfusion after 30 mins by capillary depletion assay; format: ADME, organism-based; details: in vivo, other, 0.5 h; procedure, shortened: as §2
[18] = Biodistribution in FVB Mdr1a/Mdr1b deficient mouse choroid plexus assessed as tritiated drug level at 150 uM perfusion after 30 mins by capillary depletion assay; format: ADME, organism-based; details: in vivo, other, 0.5 h; procedure, shortened: as §2
[19] = Biodistribution in FVB Mdr1a/Mdr1b deficient mouse pineal gland assessed as tritiated drug level at 150 uM perfusion after 30 mins by capillary depletion assay; format: ADME, organism-based; details: in vivo, other, 0.5 h; procedure, shortened: as §2
[20] = Biodistribution in FVB Mdr1a/Mdr1b deficient mouse pituitary gland assessed as tritiated drug level at 150 uM perfusion after 30 mins by capillary depletion assay; format: ADME, organism-based; details: in vivo, other, 0.5 h; procedure, shortened: as §2
[21] = Biodistribution in perfused wild type FVB Mdr1a/Mdr1b positive mouse choroid plexus assessed as drug accumulation after 2.5 mins; format: ADME, organism-based; details: in vivo; procedure, shortened: as §3
[22] = Biodistribution in perfused FVB Mdr1a/Mdr1b deficient mouse choroid plexus assessed as drug accumulation after 2.5 mins; format: ADME, organism-based; details: in vivo; procedure, shortened: as §3
[23] = Biodistribution in perfused wild type FVB Mdr1a/Mdr1b positive mouse choroid plexus assessed as drug accumulation after 30 mins; format: ADME, organism-based; details: in vivo, 0.5 h; procedure, shortened: as §3
[24] = Biodistribution in perfused FVB Mdr1a/Mdr1b deficient mouse choroid plexus assessed as drug accumulation after 30 mins; format: ADME, organism-based; details: in vivo, 0.5 h; procedure, shortened: as §3
[25] = Biodistribution in perfused BALB/c mouse choroid plexus assessed as drug accumulation after 2.5 mins in presence of phenylarsine oxide; format: ADME, organism-based; details: in vivo; procedure, shortened: as §3
[26] = Protein binding in artificial plasma assessed as tritiated drug level; format: ADME, cell-free; details: read-out: PPB (converted)
Procedure, shortened: (§4)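 [3H]suramin (0.14 µCi) was dissolved in 0.7 ml of warmed artificial plasma, mouse plasma, or reconstituted human plasma. Binding was measured by centrifugal ultrafiltration. Mouse plasma came from heparinized cardiac blood of male FVB mice, spun at 5,400 x g for 10 min. Human plasma was lyophilized citrated plasma. Protein retention by the filter was checked by the Lowry method.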

[27] = Protein binding in human plasma assessed as tritiated drug level; format: ADME, cell-free; details: read-out: PPB (converted); procedure, shortened: as §4
[28] = Protein binding in mouse plasma assessed as tritiated drug level; format: ADME, cell-free; details: read-out: PPB (converted); procedure, shortened: as §4
[29] = Biodistribution in perfused BALB/c mouse choroid plexus assessed as drug accumulation after 2.5 mins in presence of DMSO; format: ADME, organism-based; details: in vivo; procedure, shortened: as §3
[30] = Biodistribution in BALB/c mouse 4th ventricle choroid plexus assessed as tritiated drug level at 5 ml/min perfusion after 30 min; format: ADME, organism-based; details: in vivo, other, 0.5 h
Procedure, shortened: (§5)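 BALB/c mice were anesthetized (medetomidine 2 mg/kg, ketamine 150 mg/kg), heparinized, and perfused via the left ventricle at 5 ml/min with oxygenated artificial plasma (Krebs-Henseleit base, 1 g/liter BSA, 37°C). […] Tissue dpm/g was expressed as % of plasma dpm/ml (RTissue%). 3-4 mice per point.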

[31] = Biodistribution in BALB/c mouse pineal gland assessed as tritiated drug level at 5 ml/min perfusion after 30 min; format: ADME, organism-based; details: in vivo, other, 0.5 h; procedure, shortened: as §5
[32] = Biodistribution in BALB/c mouse pituitary gland assessed as tritiated drug level at 5 ml/min perfusion after 30 min; format: ADME, organism-based; details: in vivo, other, 0.5 h; procedure, shortened: as §5
[33] = Biodistribution in BALB/c mouse choroid plexus assessed as tritiated drug level at 150 uM perfusion after 10 mins by capillary depletion assay in presence of DMSO; format: ADME, organism-based; details: in vivo, other; procedure, shortened: as §1
[34] = Partition coefficient of the compound; details: octanol/water

## OC[C@H]1O[C@@](CO)(O[C@H]2O[C@H](CO)[C@@H](O)[C@H](O)[C@H]2O)[C@@H](O)[C@@H]1O [SUCROSE]
Thalamus [1]
  Activity: 2.2%
[2]
  Drug uptake: 54.4%
[3]
  Drug uptake: 80.4%
Mus musculus
  Drug uptake: 1.56%
[4]
  Drug uptake: 1.1%
Hypothalamus [5]
  Drug uptake: 2.2%
[6]
  Drug uptake: 83.2%
[7]
  Drug uptake: 2.5%
[8]
  Drug uptake: 2.5%
Hypothalamus [9]
  Drug uptake: 5.8%
Thalamus [10]
  Drug uptake: 3.4%
Cerebellum
  Drug uptake: 2.5%
[11]
  Drug uptake: 1.8%
[12]
  Drug uptake: 2.1%
[13]
  Drug uptake: 2.6%
[14]
  Drug uptake: 0.7%
[15]
  Drug uptake: 1.6%
[16]
  Drug uptake: 0.9%

## Cc1ccc(C(=O)Nc2ccc(S(=O)(=O)O)c3cc(S(=O)(=O)O)cc(S(=O)(=O)O)c23)cc1NC(=O)c1cccc(NC(=O)Nc2cccc(C(=O)Nc3cc(C(=O)Nc4ccc(S(=O)(=O)O)c5cc(S(=O)(=O)O)cc(S(=O)(=O)O)c45)ccc3C)c2)c1 [SURAMIN]
[17]
  Drug uptake: 100%
[18]
  Drug uptake: 97%
[2]
  Drug uptake: 263%
[19]
  Drug uptake: 437%
[3]
  Drug uptake: 46%
[20]
  Drug uptake: 57%
[21]
  Drug uptake: 8.6%
[11]
  Drug uptake: 12.5%
[22]
  Drug uptake: 10.9%
[12]
  Drug uptake: 27.2%
[23]
  Drug uptake: 25.3%
[13]
  Drug uptake: 29.3%
[24]
  Drug uptake: 26.6%
[14]
  Drug uptake: 7.4%
[15]
  Drug uptake: 13%
[25]
  Drug uptake: 11.4%
[26]
  fraction unbound: 0.047
[27]
  fraction unbound: 0.006
[28]
  fraction unbound: 0.03
[29]
  Drug uptake: 6.7%
[16]
  Drug uptake: 9.5%
[30]
  Drug uptake: 163%
[31]
  Drug uptake: 388%
[32]
  Drug uptake: 39%
[33]
  Drug uptake: 99.4%
[34]
  partition coefficient: 0.00023
